ChEMBL document CHEMBL2073777, “Characterization of ochratoxin A transport by human organic anion transporters” (Life Sci, 2001)

Assays:
Type in all cases: functional, cell-based
[1] = molecular target: T1, Organic anion transporter 3 (Homo sapiens, UniProt Q8TCC7); test: TP_TRANSPORTER: inhibition of Ochratoxin A uptake (OTA: 1 uM, Aspartame: 200 uM) in OAT3-expressing S2 cells; settings: s2, 200 µM
T1 sequence (Q8TCC7 whole entry): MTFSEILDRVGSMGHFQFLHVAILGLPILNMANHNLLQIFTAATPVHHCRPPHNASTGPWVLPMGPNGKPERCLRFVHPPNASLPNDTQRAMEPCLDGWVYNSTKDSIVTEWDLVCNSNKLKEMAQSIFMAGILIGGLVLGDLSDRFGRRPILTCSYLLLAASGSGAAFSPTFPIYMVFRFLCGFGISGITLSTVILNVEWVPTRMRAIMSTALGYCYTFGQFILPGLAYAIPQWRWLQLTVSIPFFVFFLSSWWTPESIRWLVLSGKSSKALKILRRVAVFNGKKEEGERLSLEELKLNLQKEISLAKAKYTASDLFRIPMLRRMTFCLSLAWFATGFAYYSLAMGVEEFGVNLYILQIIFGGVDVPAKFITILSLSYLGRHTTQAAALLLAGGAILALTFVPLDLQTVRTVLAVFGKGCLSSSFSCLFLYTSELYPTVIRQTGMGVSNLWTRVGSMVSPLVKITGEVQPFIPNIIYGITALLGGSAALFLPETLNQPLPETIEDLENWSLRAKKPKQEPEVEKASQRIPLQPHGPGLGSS
Outline: (§1)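 Mouse proximal tubule second-segment (S2) cells stably expressing human OAT1 or OAT3. Uptake of [³H]-labelled ochratoxin A was measured with and without added OAT substrates as inhibitors.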

[2] = molecular target: T2, Solute carrier family 22 member 6 (Homo sapiens, UniProt Q4U2R8); test: TP_TRANSPORTER: inhibition of Ochratoxin A uptake (OTA: 1 uM, Aspartame: 200 uM) in OAT1-expressing S2 cells; settings: s2, 200 µM; outline: as §1
T2 sequence (Q4U2R8 whole entry): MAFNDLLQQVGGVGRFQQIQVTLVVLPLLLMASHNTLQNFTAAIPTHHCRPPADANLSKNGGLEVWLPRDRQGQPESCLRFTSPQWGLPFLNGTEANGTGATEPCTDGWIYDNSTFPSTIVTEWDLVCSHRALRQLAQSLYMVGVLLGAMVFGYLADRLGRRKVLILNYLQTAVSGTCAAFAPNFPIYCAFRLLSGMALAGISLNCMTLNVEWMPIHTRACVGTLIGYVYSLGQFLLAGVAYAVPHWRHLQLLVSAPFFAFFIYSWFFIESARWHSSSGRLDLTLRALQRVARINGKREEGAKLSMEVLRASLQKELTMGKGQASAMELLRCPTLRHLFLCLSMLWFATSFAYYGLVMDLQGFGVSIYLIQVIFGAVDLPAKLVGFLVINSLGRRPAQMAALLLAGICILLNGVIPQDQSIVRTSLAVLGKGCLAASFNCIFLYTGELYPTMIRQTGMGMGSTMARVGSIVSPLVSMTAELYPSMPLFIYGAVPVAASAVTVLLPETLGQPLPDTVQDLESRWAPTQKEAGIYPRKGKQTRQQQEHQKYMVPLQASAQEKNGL

[3] = molecular target: T3, OAT3 (Organic anion transporter 3) (Homo sapiens, UniProt Q8TCC7); test: TP_TRANSPORTER: uptake in OAT3-expressing S2 cells; settings: mouse, S2 cells that express OAT3
T3 sequence (Q8TCC7 whole entry): T1 sequence (Q8TCC7 whole entry)
Outline: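 S2 proximal tubule cells from mice stably expressing human OAT3. [³H]-ochratoxin A uptake was followed over time and concentration, and the apparent Km was taken from the saturable uptake.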

[4] = molecular target: T1, Organic anion transporter 3; test: TP_TRANSPORTER: inhibition of Ochratoxin A uptake in OAT3-expressing S2 cells
[5] = molecular target: T1, Organic anion transporter 3; test: TP_TRANSPORTER: inhibition of Ochratoxin A uptake (OTA: 1 uM, Indomethacin: 200 uM) in OAT3-expressing S2 cells; settings: mouse, s2, 200 µM; outline: as §1
[6] = molecular target: T2, Solute carrier family 22 member 6; test: TP_TRANSPORTER: inhibition of Ochratoxin A uptake (OTA: 1 uM, Indomethacin: 200 uM) in OAT1-expressing S2 cells; settings: mouse, s2, 200 µM; outline: as §1
[7] = molecular target: T1, Organic anion transporter 3; test: TP_TRANSPORTER: inhibition of Ochratoxin A uptake (OTA: 1 uM, PCG: 200 uM) in OAT3-expressing S2 cells; settings: mouse, s2, 200 µM; outline: as §1

COC(=O)[C@H](Cc1ccccc1)NC(=O)[C@@H](N)CC(=O)O
Activity [1]: is not an inhibitor [-]
Activity [2]: is not an inhibitor [-]

C[C@@H]1Cc2c(Cl)cc(C(=O)N[C@@H](Cc3ccccc3)C(=O)O)c(O)c2C(=O)O1 [3R14S-OCHRATOXIN A]
Km [3]: 0.75 µM

CC1=C2C(=CO[C@H](C)[C@H]2C)C(O)=C(C(=O)O)C1=O [CITRININ]
Ki [4]: 15.4 µM

COc1ccc2c(c1)c(CC(=O)O)c(C)n2C(=O)c1ccc(Cl)cc1 [INDOMETHACIN]
Activity [5]: inhibitor [(at a rough estimate) 15 % of control]
Activity [6]: inhibitor [(at a rough estimate) 25 % of control]

CCCCCCCC(=O)O [OCTANOIC ACID]
Ki [4]: 8.6 µM

CC1(C)S[C@@H]2[C@H](NC(=O)Cc3ccccc3)C(=O)N2[C@H]1C(=O)O [PENICILLIN G]
Activity [7]: inhibitor [(at a rough estimate) 35 % of control]

CN1C(C(=O)Nc2ccccn2)=C(O)c2ccccc2S1(=O)=O [PIROXICAM]
Ki [4]: 4.88 µM
